{"source": "paper PMC4212793", "about": "(ACS Nano, 2014)", "key": {"[1]": {"tested_on": "neonatal rat cardiomyocytes (NRCMs)", "experiment": "Cytoprotection against H2O2 oxidative stress, Live/Dead staining", "assay_type": "cell-based", "details": "H2O2 200 μM, 2 h; p < 0.001; N = 3"}, "mESC-CMs": {"tested_on": "mESC-CMs", "experiment": "Mouse myocardial infarction model, engraftment of DiI-labelled mESC-CMs", "assay_type": "in vivo, athymic nude mice (Foxn1nu)", "details": "heart sections 4 weeks after MI; p < 0.05; N = 3", "method_in_brief": "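Male athymic nude mice (Foxn1nu) underwent MI by left anterior descending coronary artery ligation. Immediately after surgery, 2 × 105 CM-DiI-prelabelled mESC-derived CMs from one differentiation batch, alone or encapsulated in test gel, were injected intramyocardially through 30 G needles at two border-zone sites. PBS and gel-only groups served as controls. Frozen OCT heart sections were fixed in 4% paraformaldehyde before imaging.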"}, "[2]": {"details": "PA-RGDS self-assembled under similar conditions; cited from earlier work"}}, "data": [{"substance": "C16-GTAGLIGQRGDS [PA-RGDS]", "values": [{"measurement": "viability after H2O2 (Live/Dead staining) compared to NRCMs without encapsulation", "setting": "[1]", "value": "significantly improved viability"}, {"measurement": "number of engrafted DiI-positive mESC-CMs at 4 weeks compared to mESC-CMs only", "setting": "mESC-CMs", "value": "significantly higher"}, {"measurement": "storage modulus (G′)", "setting": "[2]", "value": "around 100 Pa"}]}]}
